According to ChEMBL document CHEMBL1135509 (J Med Chem, 2002):

Legend:
[1] = target: Monoamine transporters; Norepinephrine & serotonin (Rattus norvegicus) (UniProt P31652+Q9WTR4); test: Ratio of Ki at norepinephrine transporter and Ki at 5-HT transporter.; type: protein assay
In short: (§1)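 Selectivity ratio calculated from Ki values measured in the monoamine reuptake assays, each Ki being the mean ± standard error of at least three experiments.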

[2] = target: Norepinephrine transporter (Rattus norvegicus, UniProt Q9WTR4); test: Inhibition of high affinity uptake of [3H]NE by norepinephrine transporter in nerve endings obtained from rat brain.
In short: (§2)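 Reuptake inhibition reported as Ki; values are mean ± standard error of at least three experiments.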

[3] = target: Sodium-dependent serotonin transporter (Rattus norvegicus, UniProt P31652); test: Inhibition of high affinity uptake of [3H]5-HT by serotonin transporter in nerve endings obtained from rat brain.; in short: as §2
[4] = target: Monoamine transporters; Norepininephrine & dopamine (Rattus norvegicus) (UniProt P23977+Q9WTR4); test: Ratio of Ki at norepinephrine transporter and Ki at dopamine transporter.; type: protein assay; in short: as §1
[5] = target: Monoamine transporters; serotonin & dopamine (Rattus norvegicus) (UniProt P31652+P23977); test: Ratio of Ki at 5-HT transporter and Ki at dopamine transporter.; type: protein assay; in short: as §1
[6] = target: T1, Sodium-dependent dopamine transporter (Rattus norvegicus, UniProt P23977); test: Inhibition of high affinity uptake of [3H]-DA by dopamine transporter in nerve endings obtained from rat brain.; in short: as §2
[7] = target: T1, Sodium-dependent dopamine transporter; test: 373 Ability to inhibit high affinity uptake of [3H]DA using rat nerve endings obtained from brain regions enriched in dopamine transporter; in short: as §2

Sequence of Norepinephrine transporter (Q9WTR4 whole entry): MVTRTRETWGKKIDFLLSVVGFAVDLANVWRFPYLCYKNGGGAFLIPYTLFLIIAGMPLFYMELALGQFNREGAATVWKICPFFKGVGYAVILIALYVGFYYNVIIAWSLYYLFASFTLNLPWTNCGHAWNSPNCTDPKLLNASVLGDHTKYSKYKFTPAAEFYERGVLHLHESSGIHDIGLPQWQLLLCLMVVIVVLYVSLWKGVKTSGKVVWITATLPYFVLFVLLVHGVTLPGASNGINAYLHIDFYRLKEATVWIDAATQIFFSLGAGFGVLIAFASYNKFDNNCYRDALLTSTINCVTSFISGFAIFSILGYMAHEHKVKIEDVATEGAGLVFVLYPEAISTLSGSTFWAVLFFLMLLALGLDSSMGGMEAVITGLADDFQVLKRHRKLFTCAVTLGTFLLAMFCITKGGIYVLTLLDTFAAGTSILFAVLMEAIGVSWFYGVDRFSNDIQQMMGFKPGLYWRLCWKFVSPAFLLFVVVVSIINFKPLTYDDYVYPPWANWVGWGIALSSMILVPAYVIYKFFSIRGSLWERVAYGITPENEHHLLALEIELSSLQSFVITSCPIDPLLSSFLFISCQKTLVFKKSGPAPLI
Sequence of Sodium-dependent serotonin transporter (P31652 whole entry): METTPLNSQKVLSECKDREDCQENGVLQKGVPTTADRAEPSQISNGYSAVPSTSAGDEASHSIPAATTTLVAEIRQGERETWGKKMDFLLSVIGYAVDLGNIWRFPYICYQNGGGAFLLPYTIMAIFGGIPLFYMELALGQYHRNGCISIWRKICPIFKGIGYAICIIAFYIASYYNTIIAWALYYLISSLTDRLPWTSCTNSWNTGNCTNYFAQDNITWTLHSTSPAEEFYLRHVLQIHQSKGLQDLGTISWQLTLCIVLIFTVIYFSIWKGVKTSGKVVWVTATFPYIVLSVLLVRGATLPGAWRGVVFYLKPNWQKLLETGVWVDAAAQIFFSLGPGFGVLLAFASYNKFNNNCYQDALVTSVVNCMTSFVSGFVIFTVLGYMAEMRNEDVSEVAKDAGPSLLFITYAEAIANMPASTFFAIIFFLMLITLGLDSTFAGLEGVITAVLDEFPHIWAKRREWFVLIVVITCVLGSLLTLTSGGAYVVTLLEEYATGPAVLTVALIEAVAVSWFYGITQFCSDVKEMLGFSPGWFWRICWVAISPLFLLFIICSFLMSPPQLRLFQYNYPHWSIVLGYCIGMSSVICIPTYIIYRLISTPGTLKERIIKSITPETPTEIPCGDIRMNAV
Sequence of Monoamine transporters; serotonin & dopamine (Rattus norvegicus) (P23977 whole entry, looked up): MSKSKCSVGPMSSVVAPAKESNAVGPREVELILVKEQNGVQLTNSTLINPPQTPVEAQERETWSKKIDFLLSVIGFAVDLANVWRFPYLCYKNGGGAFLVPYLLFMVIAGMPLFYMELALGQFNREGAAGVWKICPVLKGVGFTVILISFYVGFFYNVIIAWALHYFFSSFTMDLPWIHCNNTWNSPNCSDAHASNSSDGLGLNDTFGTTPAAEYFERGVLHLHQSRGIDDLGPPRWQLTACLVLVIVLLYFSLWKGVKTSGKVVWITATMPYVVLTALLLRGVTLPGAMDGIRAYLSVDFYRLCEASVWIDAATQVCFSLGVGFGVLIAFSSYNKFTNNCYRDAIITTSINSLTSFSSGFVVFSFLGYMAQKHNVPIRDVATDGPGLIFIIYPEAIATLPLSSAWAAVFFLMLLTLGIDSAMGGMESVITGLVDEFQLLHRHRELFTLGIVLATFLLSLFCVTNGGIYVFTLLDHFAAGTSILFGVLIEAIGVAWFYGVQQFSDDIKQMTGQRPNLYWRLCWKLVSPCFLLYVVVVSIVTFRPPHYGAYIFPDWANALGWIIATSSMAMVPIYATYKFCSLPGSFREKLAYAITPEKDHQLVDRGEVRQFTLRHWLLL
Sequence of Monoamine transporters; serotonin & dopamine (Rattus norvegicus) (P31652 whole entry, looked up): as the sequence (P31652 whole entry) above
T1 sequence (P23977 whole entry): as the sequence (P23977 whole entry, looked up) above

Row | Structure (SMILES) | Ratio [1] | Ki [2] | Ki [3] | Ratio [4] | Ratio [5] | Ki [6] | Ki [7]
1 | COC(=O)C1CN(C(C)C)CC[C@@H]1c1ccc(Cl)cc1 (some centres not stated) | 0.49 | 1.84 µM | 3.74 µM | 0.26 | 0.54 | 6.98 µM | –
2 | CN1CC[C@H](c2ccc(Cl)cc2)[C@@H](CO)C1 | 0.13 | 0.198 µM | 1.55 µM | 0.4 | 3.12 | 0.497 µM | –
3 | COC(=O)C1CN(S(=O)(=O)c2ccccc2)CC[C@@H]1c1ccc(Cl)cc1 (some centres not stated) | 0.45 | 16.1 µM | 36.1 µM | 0.83 | 1.85 | – | –
4 | COC(=O)C1CN(CCCF)CC[C@@H]1c1ccc(Cl)cc1 (some centres not stated) | < 0.03 | 0.335 µM | > 10 µM | 0.08 | > 2.3 | 4.28 µM | –
5 | COC(=O)[C@@H]1CN(CCc2ccccc2)CC[C@@H]1c1ccc(Cl)cc1 | 0.12 | 0.233 µM | 1.88 µM | 0.23 | 1.84 | 1.02 µM | –
6 | CCOC(=O)CCN1CC[C@H](c2ccc(Cl)cc2)C(C(=O)OC)C1 (some centres not stated) | < 0.21 | 2.1 µM | > 10 µM | < 0.21 | – | > 10 µM | –
7 | Cc1noc(C2CN(C)CC[C@@H]2c2ccc(Cl)cc2)n1 (some centres not stated) | 0.04 | 0.256 µM | 5.96 µM | 1.37 | 31.8 | 0.187 µM | –
8 | COC(=O)C1CNCC[C@@H]1c1ccc(Cl)cc1 (some centres not stated) | 0.02 | 0.0079 µM | 0.434 µM | 0.03 | 1.56 | 0.279 µM | –
9 | COC(=O)[C@H]1CN(CCc2ccccc2)CC[C@@H]1c1ccc(Cl)cc1 | 0.05 | 0.142 µM | 2.89 µM | 0.13 | 2.68 | 1.08 µM | –
10 | COC(=O)[C@@H]1CN(Cc2ccccc2)CC[C@@H]1c1ccc(Cl)cc1 | 1.36 | 2.98 µM | 2.19 µM | 0.91 | 0.67 | 3.28 µM | –
11 | OCC1CNCC[C@@H]1c1ccc(Cl)cc1 (some centres not stated) | 0.29 | 0.069 µM | 0.239 µM | 0.08 | 0.29 | 0.836 µM | –
12 | Cc1noc(C2CNCC[C@@H]2c2ccc(Cl)cc2)n1 (some centres not stated) | 0.09 | 0.034 µM | 0.373 µM | 0.18 | 1.97 | – | 0.189 µM
13 | COC(=O)C1CN(CCCc2ccccc2)CC[C@@H]1c1ccc(Cl)cc1 (some centres not stated) | 0.15 | 0.488 µM | 3.27 µM | 0.6 | 4.04 | 0.81 µM | –
14 | COC(=O)C1CN(Cc2ccc(O)cc2)CC[C@@H]1c1ccc(Cl)cc1 (some centres not stated) | 0.41 | 1.08 µM | 2.65 µM | 0.67 | 1.64 | 1.62 µM | –
15 | COC(=O)C1CN(C(C)=O)CC[C@@H]1c1ccc(Cl)cc1 (some centres not stated) | – | > 10 µM | > 10 µM | – | – | > 10 µM | –
16 | COC(=O)C1CN(CCC(c2ccccc2)c2ccccc2)CC[C@@H]1c1ccc(Cl)cc1 (some centres not stated) | 1.61 | 4.34 µM | 2.69 µM | 1.01 | 0.63 | 4.29 µM | –
17 | COC(=O)C1CN(CCCCl)CC[C@@H]1c1ccc(Cl)cc1 (some centres not stated) | < 0.04 | 0.441 µM | > 10 µM | 0.14 | > 3.17 | 3.15 µM | –
